Source: ChEMBL document CHEMBL5696442, “Discovery of type II inhibitors of TGFβ-activated kinase 1 (TAK1) and mitogen-activated protein kinase kinase kinase kinase 2 (MAP4K2)” (J Med Chem, 2015)

Legend:
[1] = target: T1, Ephrin type-B receptor 4 (Homo sapiens) (UniProt P54760); assay: Inhibition of EphB4 ACT labeling site in human Huh-7 cell lysate at 1 uM by KiNativ Profiling analysis relative to control; type: subcellular
T1 sequence (whole entry): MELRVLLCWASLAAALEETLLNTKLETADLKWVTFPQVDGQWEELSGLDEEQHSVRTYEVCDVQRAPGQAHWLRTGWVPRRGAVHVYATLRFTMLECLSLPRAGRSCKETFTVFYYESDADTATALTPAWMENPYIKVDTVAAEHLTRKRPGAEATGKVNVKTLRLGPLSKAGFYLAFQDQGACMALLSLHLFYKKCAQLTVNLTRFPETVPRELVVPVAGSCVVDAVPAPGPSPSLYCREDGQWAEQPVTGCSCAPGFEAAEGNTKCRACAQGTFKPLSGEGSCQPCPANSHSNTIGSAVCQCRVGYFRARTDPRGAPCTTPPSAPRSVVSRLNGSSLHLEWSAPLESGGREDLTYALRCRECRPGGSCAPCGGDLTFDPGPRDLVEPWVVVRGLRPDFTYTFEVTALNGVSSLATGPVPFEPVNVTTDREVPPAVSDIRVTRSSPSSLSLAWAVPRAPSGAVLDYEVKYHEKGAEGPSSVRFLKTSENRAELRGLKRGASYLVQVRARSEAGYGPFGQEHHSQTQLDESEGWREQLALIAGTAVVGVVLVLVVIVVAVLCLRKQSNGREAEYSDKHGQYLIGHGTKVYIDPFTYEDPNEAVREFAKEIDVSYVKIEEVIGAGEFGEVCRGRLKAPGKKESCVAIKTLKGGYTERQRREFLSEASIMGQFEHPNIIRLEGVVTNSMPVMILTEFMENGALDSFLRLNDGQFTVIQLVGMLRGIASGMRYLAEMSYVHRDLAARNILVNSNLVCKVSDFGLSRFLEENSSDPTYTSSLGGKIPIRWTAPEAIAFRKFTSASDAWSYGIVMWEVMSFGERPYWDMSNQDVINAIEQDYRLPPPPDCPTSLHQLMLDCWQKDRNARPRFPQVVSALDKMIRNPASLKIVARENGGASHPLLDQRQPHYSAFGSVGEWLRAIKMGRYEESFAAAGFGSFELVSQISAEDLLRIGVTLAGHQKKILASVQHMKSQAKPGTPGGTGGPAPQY

[2] = target: Tyrosine-protein kinase Lyn (Homo sapiens, UniProt P07948); assay: Inhibition of LYN Lys1 labeling site in human A-375 cells at 5 uM by KiNativ Profiling analysis relative to control; type: cell-based
Sequence of Tyrosine-protein kinase Lyn (P07948 2-512 limits assumed): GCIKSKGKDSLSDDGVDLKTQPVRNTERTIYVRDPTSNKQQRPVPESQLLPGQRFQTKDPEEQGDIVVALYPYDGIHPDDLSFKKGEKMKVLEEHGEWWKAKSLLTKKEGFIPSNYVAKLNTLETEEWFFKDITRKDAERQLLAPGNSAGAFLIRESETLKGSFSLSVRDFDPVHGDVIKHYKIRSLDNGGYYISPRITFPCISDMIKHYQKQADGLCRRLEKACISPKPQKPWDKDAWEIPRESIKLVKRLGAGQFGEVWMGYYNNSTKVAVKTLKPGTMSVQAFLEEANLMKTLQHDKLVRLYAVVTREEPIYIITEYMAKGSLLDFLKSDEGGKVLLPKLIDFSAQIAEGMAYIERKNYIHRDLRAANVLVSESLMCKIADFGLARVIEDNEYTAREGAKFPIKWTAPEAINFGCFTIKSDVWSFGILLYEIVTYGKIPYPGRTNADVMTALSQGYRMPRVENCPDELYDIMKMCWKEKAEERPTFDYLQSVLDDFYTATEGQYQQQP

[3] = target: T2, DNA-PK/Ku70/Ku85 (Homo sapiens) (UniProt P78527+P12956+P13010); assay: Inhibition of DNAPK ATP labeling site harbouring GHDEREHPFLVKGGEDLR in human A-375 cells at 5 uM by KiNativ Profiling analysis relative to control; type: cell-based
Outline: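 A375 melanoma cells treated live with compound at 5 μM, then lysed. Lysates were labeled with a lysine-reactive ATP or ADP-biotin probe (KiNativ). Read-out is how well the compound protects each kinase labeling site from probe labeling.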

[4] = target: T3, Mitogen-activated protein kinase kinase kinase 3 (Homo sapiens) (UniProt Q99759); assay: Inhibition of MAP3K3 Lys2 labeling site in human A-375 cells at 5 uM by KiNativ Profiling analysis relative to control; type: cell-based
T3 sequence (whole entry): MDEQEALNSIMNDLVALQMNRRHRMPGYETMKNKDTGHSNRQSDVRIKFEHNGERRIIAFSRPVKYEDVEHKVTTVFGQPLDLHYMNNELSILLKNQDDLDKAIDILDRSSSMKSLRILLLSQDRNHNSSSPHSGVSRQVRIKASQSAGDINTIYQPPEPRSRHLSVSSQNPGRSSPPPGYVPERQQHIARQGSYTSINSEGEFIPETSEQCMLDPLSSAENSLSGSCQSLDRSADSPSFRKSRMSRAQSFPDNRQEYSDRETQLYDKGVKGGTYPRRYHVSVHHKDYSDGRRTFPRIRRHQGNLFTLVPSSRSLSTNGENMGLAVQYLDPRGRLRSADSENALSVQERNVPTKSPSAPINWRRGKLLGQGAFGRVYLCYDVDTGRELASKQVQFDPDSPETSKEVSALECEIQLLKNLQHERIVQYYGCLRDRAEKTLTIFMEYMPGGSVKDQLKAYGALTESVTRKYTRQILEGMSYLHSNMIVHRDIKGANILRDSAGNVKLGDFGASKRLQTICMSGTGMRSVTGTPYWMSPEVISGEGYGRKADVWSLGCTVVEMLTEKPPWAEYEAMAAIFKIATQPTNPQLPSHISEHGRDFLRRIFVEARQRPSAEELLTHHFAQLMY

[5] = target: Calcium/calmodulin-dependent protein kinase type II subunit gamma (Homo sapiens) (UniProt Q13555); assay: Inhibition of CaMK2g Lys1 labeling site harbouring TSTQEYAAKIINTK in human A-375 cells at 0.5 uM by KiNativ Profiling analysis relative to control; type: cell-based
Sequence of Calcium/calmodulin-dependent protein kinase type II subunit gamma (Homo sapiens) (Q13555 whole entry): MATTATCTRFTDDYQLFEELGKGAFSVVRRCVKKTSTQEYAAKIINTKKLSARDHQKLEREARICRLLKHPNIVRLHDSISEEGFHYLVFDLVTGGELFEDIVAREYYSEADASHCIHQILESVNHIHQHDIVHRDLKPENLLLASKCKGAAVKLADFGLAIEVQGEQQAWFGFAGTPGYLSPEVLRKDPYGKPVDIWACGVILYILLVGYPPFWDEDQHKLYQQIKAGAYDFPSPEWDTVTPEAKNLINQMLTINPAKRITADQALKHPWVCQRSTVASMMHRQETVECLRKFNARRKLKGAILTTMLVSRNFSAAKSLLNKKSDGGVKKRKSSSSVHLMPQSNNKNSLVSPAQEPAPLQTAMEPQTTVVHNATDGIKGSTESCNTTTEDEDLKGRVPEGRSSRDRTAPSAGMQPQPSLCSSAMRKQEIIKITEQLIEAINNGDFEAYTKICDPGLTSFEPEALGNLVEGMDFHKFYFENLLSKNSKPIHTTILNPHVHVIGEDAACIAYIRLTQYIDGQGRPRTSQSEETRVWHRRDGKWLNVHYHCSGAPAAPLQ
Outline: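 Live A375 melanoma cells were treated with compound at 5 or 0.5 μM. The cells were then lysed, and the lysates were labeled with a lysine-reactive ATP or ADP-biotin acyl probe (KiNativ). Inhibition is the compound's protection of each kinase labeling-site peptide from probe labeling, relative to untreated control.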

[6] = target: Ribosomal protein S6 kinase alpha-3 (Homo sapiens) (UniProt P51812); assay: Inhibition of RSK2 domain2 Protein Kinase Domain in human A-375 cells at 0.5 uM by KiNativ Profiling analysis relative to control; type: cell-based
Sequence of Ribosomal protein S6 kinase alpha-3 (Homo sapiens) (P51812 whole entry, the tested form may be a part): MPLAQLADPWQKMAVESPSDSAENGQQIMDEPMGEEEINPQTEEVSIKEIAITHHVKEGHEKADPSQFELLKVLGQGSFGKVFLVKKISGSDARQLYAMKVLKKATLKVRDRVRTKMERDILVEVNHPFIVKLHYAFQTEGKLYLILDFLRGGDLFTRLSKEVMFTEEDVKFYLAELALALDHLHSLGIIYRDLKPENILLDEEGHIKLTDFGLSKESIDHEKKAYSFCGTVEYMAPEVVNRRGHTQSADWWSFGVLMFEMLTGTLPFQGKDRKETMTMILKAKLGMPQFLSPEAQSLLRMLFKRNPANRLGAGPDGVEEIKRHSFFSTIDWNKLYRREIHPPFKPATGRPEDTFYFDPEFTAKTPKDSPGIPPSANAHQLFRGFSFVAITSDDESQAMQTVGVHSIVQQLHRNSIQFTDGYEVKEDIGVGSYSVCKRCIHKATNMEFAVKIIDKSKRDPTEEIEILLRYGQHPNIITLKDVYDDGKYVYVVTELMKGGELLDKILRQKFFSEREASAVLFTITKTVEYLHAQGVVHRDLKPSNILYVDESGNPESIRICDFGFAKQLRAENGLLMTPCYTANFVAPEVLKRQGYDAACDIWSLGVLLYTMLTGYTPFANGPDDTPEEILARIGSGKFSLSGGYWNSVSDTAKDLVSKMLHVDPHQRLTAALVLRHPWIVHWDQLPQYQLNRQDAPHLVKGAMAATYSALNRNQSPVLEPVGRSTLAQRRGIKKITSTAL
Outline: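 Live A375 melanoma cells treated with compound at 5 or 0.5 μM, then lysed. Lysate kinases were labeled with a lysine-reactive ATP or ADP-biotin probe. Inhibition was read as protection of labeling sites from the probe.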

[7] = target: T2, DNA-PK/Ku70/Ku85 (Homo sapiens); assay: Inhibition of DNAPK ATP labeling site harbouring EHPFLVKGGEDLR in human A-375 cells at 0.05 uM by KiNativ Profiling analysis relative to control; type: cell-based

Row | SMILES | inhibition [1] [%] | inhibition [2] [%] | inhibition [3] [%] | inhibition [4] [%] | inhibition [5] [%] | inhibition [6] [%] | inhibition [7] [%]
1 | CNc1cc(Oc2cc(C(=O)Nc3cc(N4CCN(C)CC4)cc(C(F)(F)F)c3)ccc2C)ncn1 | 0.2 |  |  |  |  |  | 
2 | CCN1CCN(Cc2ccc(NC(=O)c3ccc(C)c(Oc4ccnc5[nH]ccc45)c3)cc2C(F)(F)F)CC1 |  | > 95 | 17.1 | -4.8 | 19.2 | 7.2 | -9.3
3 | CNc1cc(Oc2cc(C(=O)Nc3cc(-n4cnc(C)c4)cc(C(F)(F)F)c3)ccc2C)ncn1 | 1.2 |  |  |  |  |  | 
4 | CCN1CCN(Cc2ccc(NC(=O)c3ccc(C)c(/C=C/c4cnc5[nH]ccc5c4OC)c3)cc2C(F)(F)F)CC1 |  | > 95 | 13.8 | 11.8 | 34.3 | -4.1 | 9.9
